ChEMBL document CHEMBL4808166, “Exploring the Chemistry of Alkaloids from Malaysian Mitragyna speciosa (Kratom) and the Role of Oxindoles on Human Opioid Receptors” (J Nat Prod, 2021)
Calls of active or inactive are those of the source.

How the values were obtained:
[1] = target: Delta-type opioid receptor (Homo sapiens) (UniProt P41143); assay: Displacement of [3H]DADLE from human recombinant delta opioid receptor expressed in Chem-1 (RBL) cells at 10000 nM incubated for 60 mins by radiometric scintillation analysis; assay type: cell-based
Sequence of Delta-type opioid receptor (Homo sapiens) (P41143 whole entry): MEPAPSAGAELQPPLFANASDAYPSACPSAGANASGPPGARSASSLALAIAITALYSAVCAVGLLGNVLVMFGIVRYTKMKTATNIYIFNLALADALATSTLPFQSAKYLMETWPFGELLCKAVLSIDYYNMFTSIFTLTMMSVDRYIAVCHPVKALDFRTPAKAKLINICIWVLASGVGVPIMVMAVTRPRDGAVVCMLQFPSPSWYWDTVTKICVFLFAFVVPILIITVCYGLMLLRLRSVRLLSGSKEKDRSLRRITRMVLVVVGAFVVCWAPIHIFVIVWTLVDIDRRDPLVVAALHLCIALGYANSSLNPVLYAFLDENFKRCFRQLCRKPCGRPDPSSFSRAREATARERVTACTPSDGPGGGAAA
Method in brief: (§1)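 δ receptor: membranes of human recombinant Chem-1 (RBL) cells with [3H]DADLE 0.5 nM. Nonspecific binding defined with 10 μM naltrexone. Incubated 60 min at room temperature. Test concentrations 0.1 and 10 μM. Bound ligand collected by rapid vacuum filtration on glass fiber filters, followed by ice-cold buffer rinses. Read-out is percent displacement.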

[2] = target: Kappa-type opioid receptor (Homo sapiens) (UniProt P41145); assay: Displacement of [3H]U69593 from human recombinant kappa opioid receptor expressed in Chem-1 (RBL) cells at 100 nM incubated for 60 mins by radiometric scintillation analysis; assay type: cell-based
Sequence of Kappa-type opioid receptor (Homo sapiens) (P41145 whole entry): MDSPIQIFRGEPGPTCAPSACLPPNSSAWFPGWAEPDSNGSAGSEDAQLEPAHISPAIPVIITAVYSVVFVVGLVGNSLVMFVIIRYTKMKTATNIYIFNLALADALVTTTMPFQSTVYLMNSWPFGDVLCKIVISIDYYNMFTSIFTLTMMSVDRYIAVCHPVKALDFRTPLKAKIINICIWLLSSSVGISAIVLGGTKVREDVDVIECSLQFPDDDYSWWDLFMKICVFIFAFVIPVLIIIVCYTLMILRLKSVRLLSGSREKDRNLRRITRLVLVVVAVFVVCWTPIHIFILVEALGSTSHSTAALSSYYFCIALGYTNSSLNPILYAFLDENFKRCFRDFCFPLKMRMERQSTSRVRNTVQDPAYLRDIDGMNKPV
Method in brief: (§2)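 κ receptor: human recombinant RBL cell membranes with [3H]U69,593 0.5 nM. Nonspecific binding defined with 10 μM naloxone. Incubated 60 min at room temperature. Screened at 0.1 and 10 μM. Bound fraction separated by vacuum filtration on glass fiber filters with ice-cold buffer washes. Read-out is percent displacement.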

[3] = target: Delta-type opioid receptor (Homo sapiens) (UniProt P41143); assay: Displacement of [3H]DADLE from human recombinant delta opioid receptor expressed in Chem-1 (RBL) cells at 100 nM incubated for 60 mins by radiometric scintillation analysis; assay type: cell-based; method in brief: as §1
Mu-type opioid receptor [4] = target: T1, Mu-type opioid receptor (Homo sapiens, UniProt P35372); assay: Displacement of [3H]DAMGO from human recombinant mu opioid receptor expressed in HEK293 cells at 10000 nM incubated for 120 mins by radiometric scintillation analysis; assay type: cell-based
T1 sequence (P35372 whole entry): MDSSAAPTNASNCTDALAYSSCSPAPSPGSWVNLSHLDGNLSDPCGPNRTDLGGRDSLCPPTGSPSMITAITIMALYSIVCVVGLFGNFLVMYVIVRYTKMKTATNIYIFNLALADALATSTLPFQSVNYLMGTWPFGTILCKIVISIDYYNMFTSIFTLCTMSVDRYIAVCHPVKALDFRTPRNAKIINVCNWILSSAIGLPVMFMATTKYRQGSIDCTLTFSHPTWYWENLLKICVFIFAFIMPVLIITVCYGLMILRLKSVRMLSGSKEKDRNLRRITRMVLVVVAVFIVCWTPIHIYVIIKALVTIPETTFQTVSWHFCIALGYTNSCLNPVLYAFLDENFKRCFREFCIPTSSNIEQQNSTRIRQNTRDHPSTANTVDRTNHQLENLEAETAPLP
Method in brief: (§3)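 Nonspecific binding defined with 10 μM naloxone. Incubation 120 min at room temperature. Compounds at 0.1 and 10 μM. Rapid vacuum filtration through presoaked glass fiber filters, rinsed with ice-cold buffer. Read-out is percent displacement.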

Mu-type opioid receptor [5] = target: T1, Mu-type opioid receptor; assay: biochemical; assay type: cell-based, HEK293
Mu-type opioid receptor [6] = target: T1, Mu-type opioid receptor; assay: Displacement of [3H]DAMGO from human recombinant mu opioid receptor expressed in HEK293 cells at 100 nM incubated for 120 mins by radiometric scintillation analysis; assay type: cell-based; method in brief: as §3
[7] = target: Kappa-type opioid receptor (Homo sapiens) (UniProt P41145); assay: Displacement of [3H]U69593 from human recombinant kappa opioid receptor expressed in Chem-1 (RBL) cells at 10000 nM incubated for 60 mins by radiometric scintillation analysis; assay type: cell-based; method in brief: as §2
Rattus norvegicus [8] = assay: Antinociceptive activity in iv dosed Sprague-Dawley rat assessed as hot plate latency compound administered as cumulative dose at 5 mins intervals by Hot-plate test; assay type: functional
Method in brief: (§4)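 Adult female and male Sprague-Dawley rats (10 weeks, n = 6, three per sex) with right external jugular vein catheter. Vehicle 5% Tween 80 + 5% propylene glycol in sterile water, 1.0 mL/kg i.v. After baseline, vehicle then ascending cumulative doses every 5 min, then naltrexone 0.1 mg/kg i.v. Plate at 52 °C, 60 s cutoff.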

Rattus norvegicus [9] = assay: Antinociceptive activity in iv dosed Sprague-Dawley rat assessed as hot plate latency compound administered as cumulative dose at 5 mins intervals in presence of naltrexone by Hot-plate test; assay type: functional, organism-based
Method in brief: as §4, with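 “cutoff. Latency converted to %MPE; ED50 (95% CI) by linear regression.” for “cutoff.”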

Structure (SMILES)	Activity [1] [%]	Activity [2] [%]	Activity [3] [%]	Activity (Mu-type opioid receptor [4]) [%]	Ki (Mu-type opioid receptor [5]) [nM]	Activity (Mu-type opioid receptor [6]) [%]	Activity [7] [%]	ED50 (Rattus norvegicus [8]) [mg/kg]	Activity (Rattus norvegicus [9])
CC[C@@H]1C[N+]2([O-])CCc3c([nH]c4cccc(OC)c34)[C@H]2C[C@@H]1/C(=C\OC)C(=O)OC (stereo partly drawn)	53.5	6.6	5.1	84.6	553	10.5	80.9		
CC[C@@H]1CN2CC[C@@]3(C(=O)Nc4ccccc43)[C@@H]2C[C@@H]1/C(=C\OC)C(=O)OC [CORYNOXINE]	73.8	3.8	-3.9	97.8	16.4	80.1	75.3	6.75	
C=C[C@H]1CN2CCc3c([nH]c4cccc(OC)c34)[C@@H]2C[C@@H]1/C(=C\OC)C(=O)OC					410				
CC[C@@H]1CN2CC[C@]3(C(=O)Nc4ccccc43)[C@@H]2C[C@@H]1/C(=C\OC)C(=O)OC [CORYNOXINE B]	65.5	4.5	-4.4	94.4	110	45.4	51.8		
O=C1CC[C@@]2(O)[C@H]3Cc4ccc(O)c5c4[C@@]2(CCN3CC2CC2)[C@H]1O5									inactive
CC[C@@H]1CN2CC[C@@]3(C(=O)Nc4cccc(O)c43)[C@H]2C[C@@H]1/C(=C\OC)C(=O)OC	27.1	0.1	0	83.3	789	13.1	37.3		
CC[C@@H]1CN2CC[C@]3(C(=O)Nc4cccc(OC)c43)[C@@H]2C[C@@H]1/C(=C\OC)C(=O)OC	87.1	5	10.4	66.5	1720	7.3	23		
